Assay outcomes (PubChem BioAssay)
OX1R antag-1 – blocks the human orexin 1 receptor | 330,000 tested, 0.43% active | inhibition, % at 5 µM | CHO/OX1R cells, Fluo-8 calcium fluorescence, orexin A;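 active = inhibition above its plate's threshold, mean inhibition of all tested compounds on the plate plus 3 SD, cut at about 37% in these data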;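 also: 0% = orexin A challenge wells and 100% = SB-334867-A antagonist wells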
Target sequence (O43613 whole entry, looked up): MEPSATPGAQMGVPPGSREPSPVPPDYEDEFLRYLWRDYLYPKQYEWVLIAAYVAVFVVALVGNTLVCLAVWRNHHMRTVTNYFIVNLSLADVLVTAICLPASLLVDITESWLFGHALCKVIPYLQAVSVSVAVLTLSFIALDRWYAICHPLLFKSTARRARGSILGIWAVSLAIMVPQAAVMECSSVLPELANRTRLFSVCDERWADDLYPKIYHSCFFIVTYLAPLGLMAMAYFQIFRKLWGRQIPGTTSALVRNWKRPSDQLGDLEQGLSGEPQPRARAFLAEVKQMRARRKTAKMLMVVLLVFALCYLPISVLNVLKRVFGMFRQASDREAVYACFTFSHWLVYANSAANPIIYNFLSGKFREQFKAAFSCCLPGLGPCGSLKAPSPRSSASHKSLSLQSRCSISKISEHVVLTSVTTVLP
CHO parental Ca – counter-screen for OX1R antagonists: effect in parental CHO cells | parental CHO-K1, ATP-induced calcium, Fluo-8 fluorescence | inhibition, % at 5.6 µM | 330,000 tested, 0.63% active | AID 463079;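 active = inhibition above that plate's mean sample inhibition plus 3 SD, cut at about 26% in these data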;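 also: 0% = ATP-challenged DMSO wells and 100% = DMSO wells without ATP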
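Assay system – parental CHO cells · Reagent – ATP stimulus · Detection – intracellular calcium via Fluo-8 no-wash fluorescent dye · Evaluation – percent inhibition of ATP-evoked calcium rise, normalized to controls · Controls – ATP wells versus no-ATP DMSO wells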
OX1R antag-2 – blocks the human orexin 1 receptor; OX1R-expressing cells, FRET antagonist read-out; inhibition, % at 6.6 µM; 330,000 tested, 1.8% active; AID 485270; in the data active = inhibition mostly above about 38%, no sharp cut-off; inactive = mostly below about 40%;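 also: 0% = agonist challenge alone and 100% = reference antagonist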
MPTP inh – inhibitors of mitochondrial permeability transition pore; 360,000 tested, 1.4% active; AID 602449; isolated mouse mitochondria, Ca2+ swelling absorbance, 30 min; inhibition, % at 10 µM;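 active = inhibition of 50% or more, scaled per plate between neutral and stimulator controls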;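 also: 0% = DMSO wells given calcium and 100% = 1 mM EGTA wells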
GPR7 antag – blocks human GPR7 receptor signaling | 290,000 tested, 1.1% active | AID 1861 | P48145 | inhibition, % at 4.4 µM | GPR7-expressing cells, fluorescence antagonist assay; in the data active = inhibition above about 16%, passing the limit was not always enough;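 also: cells stimulated with the agonist NPW; 0% = agonist with vehicle and 100% = vehicle without agonist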
Starred values were filed as active, the others as inactive. Only some compounds are listed: those with a hit (about 3.8% of all), similar ones and a draw of the others.

Screening O=c1[nH]c(=S)[nH]c(O)c1N=Nc1cc(S(=O)(=O)Nc2ccc(Cl)cc2)ccc1Cl returned OX1R antag-1 -13.4, CHO parental Ca -8.4, OX1R antag-2 -1.3 and MPTP inh 4.2.
Screening CN[C@H]1C[C@H]2O[C@@](C)([C@H]1OC)n1c3ccccc3c3c4c(c5c6ccccc6n2c5c31)C(=O)NC4 returned OX1R antag-1 -28.2, CHO parental Ca -13.7, OX1R antag-2 -17.7 and GPR7 antag 29.5*.
For O=C(C1CCC(=O)N1C1CCCCC1)N1CCC2(CC1)OCCO2 (stereo not given) the results were OX1R antag-1 5.4, CHO parental Ca 4.5, OX1R antag-2 1.4, MPTP inh -0.2 and GPR7 antag -10.7.
For COC(=O)[C@@H]1[C@@H](C(=O)OC)C2(c3ccccc3-c3ccccc32)N(c2ccc(Cl)cc2)N1C#N the results were OX1R antag-1 -23.2, CHO parental Ca -14.9, OX1R antag-2 11.9, MPTP inh -1.1 and GPR7 antag 15.8*.
Cc1ccc(-n2c(O)c(C=NCCCn3ccnc3)c(=O)[nH]c2=O)cc1 was read as OX1R antag-1 10.1, CHO parental Ca -8.2, OX1R antag-2 3.5, MPTP inh 2.5 and GPR7 antag -11.8.
For Cc1ccc(-c2cc(-c3ccccc3)cc(-c3ccccc3)[n+]2-c2ccccc2)cc1 the results were OX1R antag-1 71.0*, CHO parental Ca 73.8*, OX1R antag-2 18.8 and MPTP inh 11.3.
Screening O=c1[nH]c(=S)[nH]c(O)c1N=Nc1ccc(OC(F)F)cc1 returned OX1R antag-1 -13.3, CHO parental Ca -12.2, OX1R antag-2 50.5*, MPTP inh -1.5 and GPR7 antag 5.2.
`CCCCn1c(O)c(C(=O)/C=C/c2c[nH]c3ccccc23)c(=O)[nH]c1=O` gave OX1R antag-1 19.7, CHO parental Ca 19.9, OX1R antag-2 6.3, MPTP inh -2.7 and GPR7 antag -1.5.
For COC(=O)C[C@]1(C(=O)OC)CN(C#N)N(c2ccc(Cl)cc2)C12c1ccccc1-c1ccccc12 the results were OX1R antag-1 -8.1, CHO parental Ca -10.6, OX1R antag-2 -4.8, MPTP inh -1.2 and GPR7 antag 24.0*.
Screening CC1CC2(C)C(CCC3C2CCC2(C)C(OP(=O)(N4CC4)N4CC4)CCC32)CC1=O (stereo not given) returned MPTP inh 0.8.
For CNCC(=O)c1ccccc1 the results were OX1R antag-1 0.9, CHO parental Ca -4.7, OX1R antag-2 6.8 and MPTP inh -1.4.
For Cc1c(N=Nc2c(O)n(C)c(=O)n(C)c2=O)c(=O)n(-c2ccccc2)n1C the results were OX1R antag-1 -13.8, CHO parental Ca -4.2, OX1R antag-2 63.6*, MPTP inh 1.0 and GPR7 antag -2.7.
`O=c1[nH]c(O)c(N=Nc2ccc3c(c2)OCCO3)c(=O)[nH]1` gave OX1R antag-1 -10.3, CHO parental Ca -3.9, OX1R antag-2 64.2*, MPTP inh 1.3 and GPR7 antag -8.1.
`COC(=O)C1=C(c2cc3ccccc3o2)C[C@@H]2CC[C@H]1N2C(=O)NCc1cccc2ccccc12` gave OX1R antag-1 30.7, CHO parental Ca -14.3, OX1R antag-2 69.0* and MPTP inh -1.8.
Screening C[n+]1c(-c2ccccc2)c2cc(N)ccc2c2ccc(N)cc21 returned OX1R antag-1 -1.2, CHO parental Ca -1.5, OX1R antag-2 51.1*, MPTP inh 4.9 and GPR7 antag -11.5.
`C/C=C(\C)C(=O)OC1C(C)=C2C(C1OC(=O)CCCCC)C(C)(OC(C)=O)CC(OC(=O)CCC)C1(O)C2OC(=O)C1(C)O` (stereo not given) gave OX1R antag-1 100.7*, CHO parental Ca 101.2* and OX1R antag-2 2.3.
`O=c1[nH]c(=S)[nH]c(O)c1N=Nc1ccc2c(c1)OCO2` gave OX1R antag-1 -5.6, CHO parental Ca 6.4, OX1R antag-2 75.0*, MPTP inh 2.2 and GPR7 antag 13.5.
For O=C(COc1ccc2ccc(=O)oc2c1)N1C[C@H]2C[C@@H](C1)c1cccc(=O)n1C2 the results were OX1R antag-1 -3.1, CHO parental Ca -10.7, OX1R antag-2 10.9, MPTP inh -0.2 and GPR7 antag 12.1.
For CC/C(=C\C=C\[C@@H]1C=C[C@@H]2CCC[C@H]2[C@@H]1C(=O)c1ccc[nH]1)[C@@H]1O[C@@H]([C@@H](C)C(=O)O)CC[C@@H]1C the results were OX1R antag-1 24.9, CHO parental Ca 47.7*, OX1R antag-2 9.6 and GPR7 antag 10.4.
